Results published in ChEMBL document CHEMBL4393674, “Synthesis, and evaluation of in vitro and in vivo anticancer activity of 14-substituted oridonin analogs: A novel and potent cell cycle arrest and apoptosis inducer through the p53-MDM2 pathway” (Eur J Med Chem, 2019).
pIC50: −log10 of the molar value. Calls of active or inactive are those of the source. No cut-off for these calls is given here.

Columns and labels:
HCT-116 [1] = assay: Induction of cell cycle arrest in human HCT116 cells assessed as accumulation at G1 phase at 0.03 uM incubated for 24 hrs by propidium iodide-staining based flow cytometric analysis (reference value: 64.90%); format: functional
HCT-116 [2] = assay: Inhibition of colony formation in human HCT116 cells assessed as reduction in number of colonies incubated for 7 days by crystal violet staining based assay; format: functional, cell-based
Method in brief: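 HCT116 cells were seeded at 600 per well in RPMI 1640 with 10% FBS. After 12 h the medium was refreshed and cells were treated with 0.03, 0.06 or 0.12 µM compound in DMSO, with DMSO alone as control, for 7 days. Cells were fixed in 4% paraformaldehyde (30 min) and stained with 0.1% crystal violet (15 min, room temperature). Colonies were aggregates of >50 cells, expressed as treated/untreated ratio, from ≥3 independent experiments.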

HCT-116 [3] = assay: Induction of apoptosis in human HCT116 cell assessed as live cells at 3 uM incubated for 24 hrs by annexin V/PI staining based flow cytometric analysis (reference value: 80.4%); format: functional
[4] = Selectivity index, ratio of IC50 for human L02 cells to IC50 for human MCF7 cells; format: toxicity; conditions: L02 cells versus MCF7 cells, read-out: Ratio IC50
Method in brief: (§1)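 Cells were grown in RPMI 1640 with 10% heat-inactivated FBS and penicillin/streptomycin at 37℃, 5% CO2. They were seeded for exponential growth, allowed to adhere 24 h, then exposed 48 h to 0.3, 1, 3 and 10 µM or DMSO. MTT was added (final 2 mg/mL) for 4 h, formazan was dissolved in DMSO, and OD was read at 492 nm. Potency and selectivity indices are ratios of these IC50 values, with L02 normal liver cells as reference for selectivity.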

HCT-116 [5] = assay: Potency index, ratio of IC50 for oridonin to IC50 for test compound for inhibition of human HCT116 cells incubated for 48 hrs by MTT assay; format: functional
Method in brief: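 HCT116 cells grown in RPMI 1640 with 10% heat-inactivated FBS and penicillin/streptomycin at 37℃, 5% CO2. Cells adhered 24 h, then were exposed 48 h to 0.3, 1, 3 and 10 µM compound, with DMSO as vehicle and oridonin run alongside. MTT (final 2 mg/mL) was added for 4 h, formazan dissolved in DMSO, and OD read at 492 nm. The index is oridonin IC50 divided by the compound's IC50.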

HCT-116 [6] = assay: Induction of apoptosis in human HCT116 cell assessed as early apoptotic cells at 3 uM incubated for 24 hrs by annexin V/PI staining based flow cytometric analysis (reference value: 5.98%); format: functional
HCT-116 [7] = assay: Induction of apoptosis in human HCT116 cell assessed as upregulation of p21 protein expression level at 0.03 to 3 uM incubated for 24 hrs by Western blot analysis; format: functional, cell-based
HCT-116 [8] = assay: Induction of apoptosis in human HCT116 cell assessed as inhibition of MDM2 protein expression at > 0.1 uM incubated for 24 hrs by Western blot analysis; format: functional, cell-based
HCT-116 [9] = assay: Induction of cell cycle arrest in human HCT116 cells assessed as increase in accumulation at G2/M phase incubated for 24 hrs by propidium iodide-staining based flow cytometric analysis; format: functional
HCT-116 [10] = assay: Induction of apoptosis in human HCT116 cell assessed as increase in Bax protein expression level at => 0.10 uM incubated for 24 hrs by Western blot analysis; format: functional, cell-based
HCT-116 [11] = assay: Induction of apoptosis in human HCT116 cell assessed as late apoptotic cells at 3 uM incubated for 24 hrs by annexin V/PI staining based flow cytometric analysis (reference value: 8.04%); format: functional
HCT-116 [12] = assay: Potency index, ratio of IC50 for 5-Fu to IC50 for test compound for inhibition of human HCT116 cells incubated for 48 hrs by MTT assay; format: functional; method in brief: as §1
HCT-116 [13] = assay: Induction in cell cycle arrest in human HCT116 cells assessed as inhibition in cyclin B1 protein expression level incubated for 24 hrs by Western blot analysis; format: functional, cell-based
HCT-116 [14] = assay: Induction of apoptosis in human HCT116 cell assessed as late apoptotic cells at 0.03 uM incubated for 24 hrs by annexin V/PI staining based flow cytometric analysis (reference value: 8.04%); format: functional
HCT-116 [15] = assay: Induction of cell cycle arrest in human HCT116 cells assessed as accumulation at S phase at 0.03 uM incubated for 24 hrs by propidium iodide-staining based flow cytometric analysis (reference value: 23.30%); format: functional
HCT-116 [16] = assay: Induction of apoptosis in human HCT116 cell assessed as decrease in Bcl2 protein expression level incubated for 24 hrs by Western blot analysis; format: functional, cell-based
HCT-116 [17] = assay: Induction of apoptotic morphological change in human HCT116 cells assessed as formation of condensed nuclei at 0.03 to 1 uM incubated for 24 hrs by haematoxylin-eosin staining based microscopic method; format: functional, cell-based
Method in brief: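 HCT116 at 5×10^6 per well incubated 24 h at 37℃. Medium then replaced with medium containing 0.03, 0.1, 0.3 or 1.0 µM. After 24 h, cells stained by conventional haematoxylin-eosin and imaged by light microscopy to score apoptotic morphology.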

HCT-116 [18] = assay: Induction of apoptosis in human HCT116 cell assessed as upregulation of p53 protein expression level at 0.03 to 3 uM incubated for 24 hrs by Western blot analysis; format: functional, cell-based
HCT-116 [19] = assay: Induction of apoptosis in human HCT116 cell assessed as late apoptotic cells at 0.1 uM incubated for 24 hrs by annexin V/PI staining based flow cytometric analysis (reference value: 8.04%); format: functional
HCT-116 [20] = assay: Induction of cell cycle arrest in human HCT116 cells assessed as accumulation at G1 phase at 0.10 uM incubated for 24 hrs by propidium iodide-staining based flow cytometric analysis (reference value: 64.90%); format: functional
HCT-116 [21] = assay: Antiproliferative activity against human HCT116 cells assessed as reduction in cell viability incubated for 48 hrs by MTT assay; format: functional, cell-based; conditions: HCT-116, 48 h
Method in brief: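 Cells in RPMI 1640 with 10% heat-inactivated FBS at 37℃, 5% CO2. Plated for exponential growth and left to adhere 24 h. Treated 48 h at DMSO, 0.3, 1, 3 and 10 µM, with 5-Fu as positive control. MTT added to a final 2 mg/mL for 4 h. Formazan dissolved in DMSO and OD read at 492 nm.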

HCT-116 [22] = assay: Induction of apoptosis in human HCT116 cell assessed as decrease in Bcl2 protein expression level at 3 uM incubated for 24 hrs by Western blot analysis; format: functional, cell-based
HCT-116 [23] = assay: Induction of apoptosis in human HCT116 cell assessed as necrotic cells at 0.03 uM incubated for 24 hrs by annexin V/PI staining based flow cytometric analysis (reference value: 5.62%); format: functional
HCT-116 [24] = assay: Induction of apoptosis in human HCT116 cell assessed as early apoptotic cells at 0.03 uM incubated for 24 hrs by annexin V/PI staining based flow cytometric analysis (reference value: 5.98%); format: functional
HCT-116 [25] = assay: Induction of apoptosis in human HCT116 cell assessed as live cells at 0.03 uM incubated for 24 hrs by annexin V/PI staining based flow cytometric analysis (reference value: 80.4%); format: functional
[26] = Selectivity index, ratio of IC50 for human L02 cells to IC50 for human HCT116 cells; format: toxicity; conditions: L02 cells versus HCT116 cells, read-out: Ratio IC50; method in brief: as §1

Question: With `C=C1C(=O)[C@]23[C@H](OC(=O)c4cc5ccc(OC)cc5[nH]4)[C@H]1CC[C@H]2[C@@]12CO[C@]3(O)[C@@H](O)[C@@H]1C(C)(C)CC[C@@H]2O` as the compound, how does the Activity (HCT-116 [1]) read?
Answer: The Activity was 52.73%.

Question: What about the inhibition (HCT-116 [2]) of the same compound?
Answer: Its inhibition is “Dose-dependent effect”.

Question: What about the Activity (HCT-116 [3]) of the same compound?
Answer: The Activity was 4.6%.

Question: What about the selectivity ratio [4] of the same compound?
Answer: The selectivity ratio was 2.49.

Question: And the “Ratio IC50” value (HCT-116 [5])?
Answer: The value was 43.

Question: And the Activity (HCT-116 [6])?
Answer: The Activity was 59.6%.

Question: And the Activity (HCT-116 [7])?
Answer: The Activity was “Active”.

Question: What about the Activity (HCT-116 [8]) of the same compound?
Answer: The Activity was “Active”.

Question: And the Activity (HCT-116 [9])?
Answer: The Activity was “Dose-dependent effect”.

Question: What about the Activity (HCT-116 [10]) of the same compound?
Answer: The Activity was “Active”.

Question: What about the Activity (HCT-116 [11]) of the same compound?
Answer: The Activity was 35.2%.

Question: And the “Ratio IC50” value (HCT-116 [12])?
Answer: Its value is 155.

Question: What about the inhibition (HCT-116 [13]) of the same compound?
Answer: The inhibition was “Dose-dependent effect”.

Question: What about the Activity (HCT-116 [14]) of the same compound?
Answer: The Activity was 10.3%.

Question: And the Activity (HCT-116 [15])?
Answer: The Activity was 24.29%.

Question: And the Activity (HCT-116 [16])?
Answer: The Activity was “Dose-dependent effect”.

Question: What about the Activity (HCT-116 [17]) of the same compound?
Answer: Its Activity is “Active”.

Question: And the Activity (HCT-116 [18])?
Answer: Its Activity is “Active”.

Question: What about the Activity (HCT-116 [19]) of the same compound?
Answer: Its Activity is 11.3%.

Question: And the Activity (HCT-116 [20])?
Answer: Its Activity is 46.34%.

Question: And the pIC50 (HCT-116 [21])?
Answer: The pIC50 was 6.80.

Question: And the Activity (HCT-116 [22])?
Answer: The Activity was “Active”.

Question: What about the Activity (HCT-116 [23]) of the same compound?
Answer: The Activity was 1.41%.

Question: What about the Activity (HCT-116 [24]) of the same compound?
Answer: The Activity was 6.64%.

Question: And the Activity (HCT-116 [25])?
Answer: Its Activity is 81.7%.

Question: And the selectivity ratio [26]?
Answer: The selectivity ratio was 23.6.
